# Bioassay records: PubChem BioAssay, several laboratories
# Most compounds without a hit are left out; they make up all but 2.9% or so of the library.
# Tn7 DDE FP – inhibitors of Tn7 peptide binding to fibrin DD(E), primary screen, biochemical, fluorescence polarization, human fibrin, Tn7 probe. Fibrinogen beta chain (Homo sapiens), P02675. FP displacement of FITC-Tn7 peptide from fibrin DD(E); 0% = median of compound wells per plate. inhibition, % at 8.3 µM. hit rate 0.13% among 370,000;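 active = inhibition above the mean of compounds falling within the control limits plus 3 SD of them, cut at about 14% in these data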;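 note: 0% = plate median of compound wells and 100% = 10 µM Aha-Tn7 peptide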
# Target sequence (P02675 whole entry, looked up): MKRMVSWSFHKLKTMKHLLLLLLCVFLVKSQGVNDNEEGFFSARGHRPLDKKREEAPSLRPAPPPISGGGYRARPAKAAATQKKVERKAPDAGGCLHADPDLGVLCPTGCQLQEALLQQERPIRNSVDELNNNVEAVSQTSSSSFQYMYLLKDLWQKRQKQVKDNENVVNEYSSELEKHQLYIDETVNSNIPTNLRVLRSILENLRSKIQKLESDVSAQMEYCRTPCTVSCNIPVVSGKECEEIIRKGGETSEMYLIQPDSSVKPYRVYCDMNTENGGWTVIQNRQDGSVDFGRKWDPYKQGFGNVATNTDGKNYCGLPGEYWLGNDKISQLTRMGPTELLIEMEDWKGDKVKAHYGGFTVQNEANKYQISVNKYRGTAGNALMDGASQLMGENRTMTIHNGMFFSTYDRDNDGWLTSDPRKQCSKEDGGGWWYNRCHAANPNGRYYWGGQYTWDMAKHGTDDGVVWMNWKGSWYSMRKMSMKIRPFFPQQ
#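 Assay system: Human clot-derived fibrin DD(E) complex | Buffer or medium: Tris/NaCl/CaCl2 buffer, pH 7.8 | Repeats: One replicate per compound | Benchmarks: Aha-Tn7 high control | Measure: % inhibition scaled between sample-field median and high-control FP | Schedule: 10 min plus 3 h, room temperature | Signal: Fluorescence polarization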
# CRFR2-BP ag – agonists of CRF-BP/CRF-R2 complex, primary screen, cell-based, HEK293, calcium dye fluorescence, uHTS | calcium dye fluorescence (FLIPR); percent of saturating CRF peptide response | activation, % at 13.2 µM | hit rate 0.46% among 350,000 | AID 588473, 2011;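 active = activation of at least 50%, plus an integration ratio under a set limit after plate pattern correction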;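 note: plate controls were neutral control wells without compound for no effect and CRF at EC100 for full effect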
# proKLK7 act – proKLK7 zymogen activators, primary screen, biochemical, fluorescence intensity. hit rate 0.9% among 370,000. activation, % at 7 µM. purified proKLK7, EDANS-DABCYL substrate fluorescence; 100% is mature enzyme control, 0% vehicle. Kallikrein-7 (Homo sapiens), P49862;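 active = activation above the mean of all tested compounds plus 3 SD, computed per campaign excluding outliers beyond control limits, cut at about 13% in these data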
# Tn6 DDE FP – inhibitors of Tn6 peptide binding to fibrin DD(E), primary screen, biochemical, fluorescence polarization, human fibrin, Tn6 probe; Fibrinogen beta chain (Homo sapiens), P02675; hit rate 0.21% among 370,000; AID 720509, 2013; Fibrin DD(E) TRITC-Tn6 fluorescence polarization displacement; inhibition, % at 8.3 µM;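 active = inhibition above a per-campaign cutoff: mean of compounds within control limits plus 3 SD, cut at about 15% in these data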;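 note: 0% = median of all compound wells on the plate and 100% = blocking peptide control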
# NRP1-CendR mod – modulators of CendR peptide binding to NRP-1, primary screen, biochemical, fluorescence polarization, uHTS. Neuropilin-1 (Homo sapiens), O14786. FAM-RPARPAR peptide binding to NRP-1. inhibition, % at 25 µM. hit rate 0.85% among 360,000;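 active = inhibition or corrected inhibition above about 18%, plus a signal ratio from 0.5 to 1.5, limit read from the data, passing the limit was not always enough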
# CRFBP-R2 block – antagonists of CRF-BP/CRF-R2 complex, primary screen, cell-based, HEK293, calcium dye fluorescence, uHTS; CRF-induced calcium fluorescence; inhibition, % at 11.8 µM; hit rate 0.59% among 350,000;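 active = inhibition of the ligand-induced calcium signal above about 50% at the single tested concentration, limit read from the data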
# KLK7 act conf – proKLK7 zymogen activators, confirmation, biochemical, fluorescence intensity, triplicate | shares compounds with proKLK7 act | purified proKLK7, EDANS-DABCYL substrate fluorescence; scaled: vehicle 0, mature enzyme 100 | activation, % at 7 µM | hit rate 68% among 3,200;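 active = activation, as change over the incubation, above the mean of all tested compounds plus 3 SD, cut at about 13% in these data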
# EDANS interfere – EDANS-DABCYL substrate optical interference, artefact control for kallikrein-7 zymogen activator project, biochemical, fluorescence intensity, high throughput; activation, % at 7 µM; no enzyme, 4 h; solvent 0%, active enzyme control 100%; shares compounds with proKLK7 act; hit rate 80% among 3,200;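 active = activation above the all-compound mean plus 3 SD, ignoring values outside control-based bounds, cut at about 4.8% in these data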;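 note: value is the 4 h activation minus the activation read at time zero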
# K7 EDANS ctr – EDANS fluorescence interference in dose response, no enzyme. shares compounds with proKLK7 act. EDANS-DABCYL peptide fluorescence interference. EC50, µM. hit rate 20% among 250;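 active = compounds that raise the fluorescence signal in this interference counterscreen, with EC50 at or below 10 µM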;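 note: intact quenched peptide substrate alone read at 355 nm excitation and 520 nm emission; signal is fluorescence gain from T0 to T4 after four hours at room temperature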
# An asterisk follows results filed as active; i = inactive; nt = no result given.
SMILES,Tn7 DDE FP,CRFR2-BP ag,proKLK7 act,Tn6 DDE FP,NRP1-CendR mod,CRFBP-R2 block,KLK7 act conf,EDANS interfere,others
C=CCNc1nc(NCc2ccccc2)c(C#N)c2c1CN(C)CC2,-2,20,14*,-7,-10,2,20*,15*,K7 EDANS ctr=i
O=C(O)CCC(=O)NN1C(=O)c2ccccc2NC1c1ccco1 (stereo not drawn),7,-2,15*,5,-4,12,49*,16*,K7 EDANS ctr=>69
CCNc1ccc2c(Cl)cc(=O)oc2c1,9,2,25*,9,0,-4,30*,38*,
COc1ccc2c(c(-c3ccccc3)cn2C)c1-c1ccccc1,9,nt,-2,5,nt,nt,nt,nt,
CCNC(=S)NNC(=O)c1cccn(Cc2ccc(Cl)cc2Cl)c1=O,-5,61*,32*,-1,16,-87,31*,47*,
CCn1c2ccccc2c2cc(C=NNC(=O)CSc3nc4ccccc4c(=O)n3-c3ccccc3)ccc21,-10,nt,0,-6,nt,nt,nt,nt,
COC(=O)C1=C(CS(=O)(=O)c2ccc(OC)c(OC)c2)NC(=O)NC1c1ccc(O)c(OC)c1 (stereo not drawn),2,1,-1,7,5,5,nt,nt,
C[C@@H]1[C@@H](O)C[C@@]2(CC(=O)c3ccccc3O2)O[C@H]1c1ccccc1,0,nt,0,-3,nt,nt,nt,nt,
CN(CC(=O)N1CCc2[nH]c3ccc(F)cc3c2C1)CC1OCCO1,0,-1,0,5,nt,-6,nt,nt,
Cc1ccc(-c2cnc3cccnn23)cc1F,9,nt,23*,-3,-10,nt,5,7.6*,
O=c1c2cc(N3CCOCC3)ccc2[nH]c(=S)n1Cc1ccco1,-4,0,28*,-2,-21,-3,17*,17*,
Cc1ncc(CO)c(/C=N/NC(=O)c2ccccc2Br)c1O,-3,6,28*,1,-1,28,-88,-76,
O=C(c1cccc(F)c1)N1CCN(C(=O)c2cc3nc(-c4ccco4)cc(C(F)(F)F)n3n2)CC1,-2,1,-6,2,-9,-13,nt,nt,
Cc1[nH]c2c(ccc3cccnc32)c1C,3,1,0,8,-4,8,nt,nt,
COc1ccc(C2C3=C(CC(C)(C)CC3=O)N(C)C3=C2C(=O)CC(C)(C)C3)cc1,-1,-2,35*,0,2,3,16*,25*,
COC(=O)[C@]12C[C@H](CC(=O)N3CCSCC3)C(=O)N(CCC3=CCCCC3)C1=C[C@H](C1CCCC1)O[C@@H]2C,3,nt,1,7,nt,nt,nt,nt,
CCc1ccc(-c2cc(C(=O)O)c3ccccc3n2)s1,5,-1,66*,-7,0,5,60*,60*,
NC(=O)C1CCCN(CC(O)COCc2ccc(Cl)cc2)C1 (stereo not drawn),-5,0,0,-4,-4,-6,nt,nt,
CCc1cc2c(CN3CCN(Cc4ccccc4)CC3)cc(=O)oc2cc1O,-4,1,62*,6,4,-6,21*,-15,K7 EDANS ctr=>70
CCOC(=O)C1CCN(C(=O)Nc2ccc3nc(C)c(C)nc3c2)CC1,-1,1,23*,4,-16,2,46*,53*,
CC[C@@]1(O)C(=O)OCc2c1cc1n(c2=O)Cc2cc3c(CN(C)C)c(O)ccc3nc2-1,30*,231*,60*,10,142,-242,70*,76*,
Cc1nc2cc[nH]n2c(=O)c1CCc1ccccc1,3,nt,1,-4,nt,nt,nt,nt,
CCCC(c1nnnn1C(C)(C)CC)N(Cc1ccco1)Cc1cc2ccc(OC)cc2[nH]c1=O (stereo not drawn),5,-5,19*,-1,-7,29,-2,-1,
COC(=O)C1=C(C)N(Cc2ccccc2C(F)(F)F)C(=NCC2CC2)NC1c1cccc(F)c1 (stereo not drawn),0,nt,1,-5,nt,nt,nt,nt,
O=c1c2ccccc2nc2ccc(NCc3ccco3)nn12,0,6,3,-4,-12,3,nt,nt,
SMILES,Tn7 DDE FP,CRFR2-BP ag,proKLK7 act,Tn6 DDE FP,NRP1-CendR mod,CRFBP-R2 block,KLK7 act conf,EDANS interfere,others
CCO/N=C/C1=C(O)C(C(=O)OC)C(C)(C)CC1=O (stereo not drawn),1,-1,0,9,-2,9,nt,nt,
COCCCNC(=O)C[C@H]1C[C@H](C(=O)N(C(C)C)C(C)C)[C@@]2(C)c3[nH]c4cc(-c5ccco5)ccc4c3CCN2C1=O,-4,-2,137*,-4,-24,-1,152*,146*,
COCCOC(=O)C1=C(C)NC2=C(C(=O)CC(C)(C)C2)C1c1cccnc1 (stereo not drawn),-6,0,18*,3,13,9,39*,34*,
O=c1c2cc(N3CCOCC3)ccc2[nH]c(=S)n1CCCN1CCCCC1,1,0,121*,-1,-9,11,29*,24*,K7 EDANS ctr=>69
Nc1ccc2nc3c(c(Cl)c2c1)CCCC3,1,3,14*,-2,18,-6,1,1,
CN(c1ccccc1)S(=O)(=O)c1cccc(NC(=O)C2=NN(c3ccccc3)C(=O)CC2)c1,3,1,53*,-4,-4,-3,12,8.6*,
COc1ccccc1NC(=O)CSc1nc2c(sc3ccccc32)c(=O)n1CCN(C)C,0,-2,16*,-2,2,-11,1,-2,
Cc1cc(=O)oc2cc(OC(=O)c3ccccc3)ccc12,5,1,117*,0,-10,2,519*,377*,
CCOC(=O)C1=NN(C(=O)COc2ccccc2)C(O)(c2ccc(Cl)cc2)C1 (stereo not drawn),-5,0,1,3,-1,-20,nt,nt,
